Calls of active or inactive are those of the source. No cut-off for these calls is given here.
Experiments:
[1] = molecular target: T1, DNA topoisomerase 1 (Homo sapiens) (UniProt P11387); assay: Inhibition of recombinant human Topo1-mediated relation of supercoiled pBR322 DNA at 50 uM after 30 mins by agarose gel electrophoresis
T1 sequence (whole entry): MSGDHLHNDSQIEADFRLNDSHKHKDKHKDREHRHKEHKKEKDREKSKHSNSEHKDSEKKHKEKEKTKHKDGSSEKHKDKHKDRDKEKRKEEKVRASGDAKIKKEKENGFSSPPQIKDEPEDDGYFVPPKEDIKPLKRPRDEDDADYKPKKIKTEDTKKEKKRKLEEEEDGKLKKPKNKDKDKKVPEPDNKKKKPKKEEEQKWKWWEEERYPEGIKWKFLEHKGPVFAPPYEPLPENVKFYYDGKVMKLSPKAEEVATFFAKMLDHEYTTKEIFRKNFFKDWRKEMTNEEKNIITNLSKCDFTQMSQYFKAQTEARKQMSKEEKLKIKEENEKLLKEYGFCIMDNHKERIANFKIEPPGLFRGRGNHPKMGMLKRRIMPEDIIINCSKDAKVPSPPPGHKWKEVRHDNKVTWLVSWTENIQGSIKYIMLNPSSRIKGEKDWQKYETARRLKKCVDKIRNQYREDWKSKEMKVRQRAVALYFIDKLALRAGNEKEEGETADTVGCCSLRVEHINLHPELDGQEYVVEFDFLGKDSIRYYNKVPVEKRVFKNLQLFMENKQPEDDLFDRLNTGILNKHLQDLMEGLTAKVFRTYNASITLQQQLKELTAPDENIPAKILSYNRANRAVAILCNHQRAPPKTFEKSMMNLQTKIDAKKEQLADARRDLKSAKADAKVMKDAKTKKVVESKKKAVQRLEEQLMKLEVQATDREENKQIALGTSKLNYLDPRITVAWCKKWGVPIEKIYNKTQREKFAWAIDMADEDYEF
Outline: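 pBR322 at 100 ng with 1.0 unit recombinant human topo I. Incubated 30 min at 37 °C in 35 mM Tris-HCl pH 8.0, 5 mM MgCl2, 72 mM KCl, 0.01% BSA, 2 mM spermidine and 5 mM DTT. Run on 1% agarose in TAE at 100 V for 25 min. EB-stained gel viewed under UV.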

K562 = assay: Antiproliferative activity against human K562 cells after 48 hrs by MTT assay; assay type: functional, cell-based; conditions: K562, 48 h
Outline: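 K562 suspension cells in RPMI-1640 with 10% FBS, 37 °C, 5% CO2. Seeded at 1.5×10^4 cells/well, exposed 48 h to final 50, 25, 10, 1 and 0.1 μM. MTT (5 mg/mL) added for 4 h at 37 °C. IC50 from the dose series.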

| inhibition [1] | IC50 (K562) [µM] | SMILES |
| --- | --- | --- |
| inactive | 11.2 | COCCNC(=O)c1ccc(N(Cc2ccccn2)Cc2ccccn2)c2c(=O)c3cccc(C)c3[nH]c12 |
| Active | 0.89 | CN(C)CCNC(=O)c1ccc(NCc2ccncc2)c2c(=O)c3cccc(C(F)(F)F)c3[nH]c12 |
| Active | 6.12 | COc1cccc2c(=O)c3c(NCc4ccccn4)ccc(C(=O)NCCCN(C)C)c3[nH]c12 |
| Active | 6.07 | COc1cccc2c(=O)c3c(NCc4ccncc4)ccc(C(=O)NCCCCN(C)C)c3[nH]c12 |
| inactive | > 50 | COCCNC(=O)c1ccc(NCc2ccccn2)c2c(=O)c3cccc(OC)c3[nH]c12 |
| inactive | > 50 | COCCNC(=O)c1ccc(NCc2ccccn2)c2c(=O)c3cccc(C)c3[nH]c12 |
| Active | 11.9 | COc1cccc2c(=O)c3c(NCc4ccncc4)ccc(C(=O)NCCCN(C)C)c3[nH]c12 |
| inactive | 13.9 | COc1cccc2c(=O)c3c(N(Cc4ccccn4)Cc4ccccn4)ccc(C(=O)NCCN(C)C)c3[nH]c12 |
| Active | 8.25 | Cc1cccc2c(=O)c3c(NCc4ccncc4)ccc(C(=O)NCCCN(C)C)c3[nH]c12 |
| Active | 2.28 | COc1cccc2c(=O)c3c(NCc4ccccn4)ccc(C(=O)NCCN(C)C)c3[nH]c12 |
| Active | 1.09 | Cc1cccc2c(=O)c3c(NCc4cccnc4)ccc(C(=O)NCCN(C)C)c3[nH]c12 |
| inactive | > 50 | COCCNC(=O)c1ccc(NCc2cccnc2)c2c(=O)c3cccc(OC)c3[nH]c12 |
| inactive | 13.5 | COc1cccc2c(=O)c3c(N(Cc4ccccn4)Cc4ccccn4)ccc(C(=O)NCCCN(C)C)c3[nH]c12 |
| Active | 6.45 | Cc1cccc2c(=O)c3c(NCc4ccccn4)ccc(C(=O)NCCCN(C)C)c3[nH]c12 |
| inactive | > 50 | COCCNC(=O)c1ccc(NCc2ccncc2)c2c(=O)c3cccc(C)c3[nH]c12 |
| Active | 0.97 | CN(C)CCNC(=O)c1ccc(NCc2ccncc2)c2c(=O)c3cc(Cl)cc(Cl)c3[nH]c12 |
| Active | 1.71 | Cc1cccc2c(=O)c3c(NCc4ccccn4)ccc(C(=O)NCCN(C)C)c3[nH]c12 |
|  | 0.55 | COc1cccc2c1C(=O)c1c(O)c3c(c(O)c1C2=O)C[C@@](O)(C(=O)CO)C[C@@H]3O[C@H]1C[C@H](N)[C@H](O)[C@H](C)O1 [DOXORUBICIN] |
| Active | 1.36 | COc1cccc2c(=O)c3c(NCc4ccncc4)ccc(C(=O)NCCN(C)C)c3[nH]c12 |
| Active | 0.93 | COc1cccc2c(=O)c3c(NCc4cccnc4)ccc(C(=O)NCCN(C)C)c3[nH]c12 |
| Active | 11.3 | COc1cccc2c(=O)c3c(NCc4cccnc4)ccc(C(=O)NCCCN(C)C)c3[nH]c12 |
| inactive | > 50 | COCCNC(=O)c1ccc(NCc2ccncc2)c2c(=O)c3cccc(OC)c3[nH]c12 |
| Active | 11.8 | Cc1cccc2c(=O)c3c(NCc4cccnc4)ccc(C(=O)NCCCN(C)C)c3[nH]c12 |
| inactive | > 50 | COCCNC(=O)c1ccc(NCc2cccnc2)c2c(=O)c3cccc(C)c3[nH]c12 |
| Active | 3.08 | COc1cccc2c(=O)c3c(NCCc4ccncc4)ccc(C(=O)NCCN(C)C)c3[nH]c12 |
| Active | 6.33 | CN(C)CCNC(=O)c1ccc(NCc2ccncc2)c2c(=O)c3ccccc3[nH]c12 |

Source: ChEMBL document CHEMBL3407337, “Molecular design, synthesis and biological research of novel pyridyl acridones as potent DNA-binding and apoptosis-inducing agents” (Eur J Med Chem, 2015)
